# Bioassay records (PubChem)
# PostGolgi yeast = growth inhibition of a yeast mutant, post-Golgi transport screen; inhibition, % at 10 µM; hit rate 0.9% among 98,000; post-Golgi transport phenotypic cell assay; AID 739;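 note: yeast cells grown in 1536-well plates; yeast grown about 18 h at 30C before absorbance read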
# BB579 growth dn = reduces growth of yeast BB579 in restrictive medium; S. cerevisiae BB579 growth, OD615, 48 h; inhibition, % at 10 µM; hit rate 0.51% among 140,000; AID 804;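 active = inhibition above a set limit, 3 SD over the mean compound inhibition, cut at about 44% in these data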
#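 Test system: Saccharomyces cerevisiae DeaD strain BB579, replicative lifespan model yeast | Buffer or medium: Restrictive CSMM-D medium | Doses: One dose, 10 µM compound with 0.25% DMSO | Incubation: 48 h exposure, 30 °C | Detection: Culture absorbance at 615 nm | Control set: Amphotericin B at 10 µg/mL as positive control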
# PostGolgi ctrl = inhibits growth of the yeast control strain | efflux-deficient yeast background strain, growth absorbance A615, 16 h | inhibition, % at 10 µM | hit rate 5% among 98,000 | AID 738
# Yeast life ext = yeast lifespan extension; inhibition of the nicotinamide effect, % at 10 µM; AID 775; hit rate 0.68% among 130,000; S. cerevisiae growth with nicotinamide, OD615; deaD strain in restrictive glucose medium;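 active = inhibition above a set limit, placed 3 SD over the median of all compounds, cut at about 26% in these data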
#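 Assay system: engineered S. cerevisiae DeaD replicative-lifespan strain, galactose-grown log-phase cells; Buffer or medium: CSMM-D glucose medium, restrictive; Probe or stimulus: nicotinamide 1.5 mM; Compound: single dose 10 µM compound, 0.25% DMSO; Schedule: 4 h preincubation then 48 h treatment at 30 °C; Technique: OD615 measurement.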
# Hits are given with their value; . = inactive; / = not tested or not shown; ! = not active in a repeat. Many of the other results were omitted from the sample, so hits are more common in it than they were. Cut-off read from the data, not from the text of the source, unless noted: active = inhibition above about 30%; inactive = the rest.
SMILES,PostGolgi yeast,BB579 growth dn,PostGolgi ctrl,Yeast life ext
c1ccc(-c2csc(N3CCOCC3)n2)cc1,.,.,.,.
CN(C)CCSc1nnc2[nH]c3ccccc3c2n1,/,.,/,.
CS(=O)(=O)N(CC(=O)NC1CC2CCC1C2)c1cccc(C(F)(F)F)c1 (centres undefined),.,.,31,.
O=C(O)c1cc(-c2ccco2)nc2ccc(Br)cc12,.,.,.,35.7!
O=S(=O)(CCSc1ccccn1)c1nc2ccccc2s1,.,.,.,60
CCn1c(SCC(=O)N2CCCc3ccccc32)nnc1-c1c[nH]c2ccccc12,.,.,.,.
Cc1ccc2c(c1)cc(CN(Cc1ccc3c(c1)OCO3)C(=O)c1cnccn1)c1nnnn12,.,.,.,.
Cc1cc(C)c(C(CC(=O)c2cccs2)C(C#N)C#N)c(C)c1 (centres undefined),/,.,/,.
Cc1ccc(S(=O)(=O)N(C(=O)c2ccncc2)c2ccc(OC(=O)c3ccncc3)c3ccccc23)c(C)c1,.,.,.,37
Cc1ccc(C(=O)O/N=C2\CCCc3ccccc32)cc1,.,.,37.8,.
CC12CC(c3ccccc3O1)C(C(=O)NCc1ccccc1)C(=O)N2 (centres undefined),35,.,.,.
Cc1ccc(-c2cc(C(=O)N3N=C(C(F)F)CC3(O)C(F)F)c3ccccc3n2)cc1C (centres undefined),.,68,.,.
Oc1cccc(/C=N/NC(=S)Nc2cccnc2)c1O,/,53,/,.
CCc1cc(-c2[nH]ncc2-c2ccc3c(c2)OCO3)c(O)cc1O,/,.,/,/
CC1=CC(C)(C)[N+](C)=CN1c1ccccc1,/,.,/,.
S=C(Nc1ccccc1)N1CCn2c1nc1ccccc12,.,.,38,.
Cc1ccccc1C(=O)N1CCN(c2ccc(NC(=O)c3ccco3)cc2Cl)CC1,.,.,.,.
COCCOC(=O)C1=C(C)NC(=O)N(C(C)=O)C1c1ccc(Cl)cc1 (centres undefined),.,.,.,.
Cc1cc(C)nc(SCc2nnc(SCC(=O)Nc3nccs3)n2C)n1,/,.,/,/
CCCc1cc(-c2[nH]ncc2-c2ccc3c(c2)OCCCO3)c(O)cc1OC,.,.,40,.
Cc1nnc(SC(=O)N2c3ccccc3Sc3ccccc32)s1,.,.,75,.
Cc1ccc(OCC(=O)N2N=C(C(F)(F)F)CC2(O)C(C)(C)C)cc1C (centres undefined),.,.,33.2,.
Cc1nn(-c2ccc(F)cc2)c2sc(C(=O)N3CCCCCC3)cc12,.,.,31,.
COCCNC(=O)COC(=O)/C=C/c1c(C)nn(Cc2ccc(Cl)cc2Cl)c1Cl,.,.,.,.
Cc1cc(NC(=O)CSc2nc(-c3cccs3)cc(C(F)(F)F)n2)no1,.,.,.,.
SMILES,PostGolgi yeast,BB579 growth dn,PostGolgi ctrl,Yeast life ext
CCOC(=O)c1ccc2c(c1)N(Cc1ccccc1C)C(=O)c1ccccc1S2=O (centres undefined),.,.,31,.
CCOc1cc(N(CC)CC)ccc1/C=C(/C#N)c1nc2ccccc2[nH]1,.,.,50,.
COc1ccc(NC(=O)c2nc[nH]c2C(=O)Nc2ccccc2C)cc1,.,.,.,.
C=CCSc1nnc(-c2cc(Br)ccc2N)c(=O)[nH]1,.,.,.,.
O=C(CSc1nccn1-c1ncc(C(F)(F)F)cc1Cl)c1ccc(Cl)cc1,.,.,32,.
Cc1cc(SCNC(=O)c2ccccc2)ncn1,.,.,.,.
COc1cccc(Nc2nc3ccccc3n3cnnc23)c1,.,.,33,.
Cc1ccc(C(=O)N/C(=C\c2ccc(Cl)cc2)C(=O)NCC2CCCO2)cc1 (centres undefined),/,.,/,.
CN1C(=O)c2ccccc2N(C)C1c1ccc2c(c1)OCO2 (centres undefined),.,.,.,.
CCc1ccccc1NS(=O)(=O)c1ccc2[nH]cc(C(=O)NCC3CCCO3)c(=O)c2c1 (centres undefined),.,.,41,.
CC(C)CCNC(=O)CO/N=C/c1ccccc1OC(F)F,/,.,/,.
OC(Cn1cncn1)c1ccc(Cl)cc1 (centres undefined),.,.,.,.
Cc1ccc(C)c(N2CCN(C(=O)c3csc4ccccc34)CC2)c1,/,.,/,.
O=C(c1cc(-c2ccc(Cl)cc2)n(-c2cc(Cl)ccc2Cl)n1)N1CCOCC1,.,.,42.6,.
CCCNC(=O)c1c(N)n(-c2cccc(OC)c2)c2nc3ccccc3nc12,33,.,50,.
CC(/C=C/c1ccco1)=N\NC(=O)c1cccc(Cl)c1,/,.,/,.
O=C(NNC(=O)c1ccccc1Br)c1cccc(Cl)c1,.,.,.,.
COc1ccc(C(=O)Nc2ccc3c(c2)C(=O)c2ccccc2C3=O)cc1OC,/,.,/,.
CCCN(CC(=O)Nc1ccc(F)c(F)c1F)CC(=O)Nc1c(Cl)cccc1Cl,/,.,/,.
CCOC(=O)C1(C)/C(=N/Nc2ccccc2Cl)C(=O)C(=O)N1c1ccccc1 (centres undefined),.,.,.,.
CN(C)S(=O)(=O)c1cccc(C(=O)Nc2cc(Cl)cc(Cl)c2)c1,.,.,.,.
Cc1sc2ncn(C(C)C(=O)OC3CCCCC3)c(=O)c2c1C (centres undefined),.,.,.,27.3
COc1ccc(NC(=O)CCNS(=O)(=O)c2ccc3c(c2)c(=O)n(C)c(=O)n3C)c(OC)c1,/,.,/,.
Cc1ccccc1CSCC(=O)NCc1ccco1,/,.,/,.
Fc1cccc(-c2cc3nc4c(c(N5CCC6(CC5)OCCO6)n3n2)CCCC4)c1,.,.,81.1,.
SMILES,PostGolgi yeast,BB579 growth dn,PostGolgi ctrl,Yeast life ext
CC1CCCC(NC(=S)NC(=O)c2ccccc2Br)C1C (centres undefined),/,.,/,.
Cc1c(C(=O)OC2CCCCC2)sc2nc[nH]c(=O)c12,.,.,59,.
O=S(=O)(c1ccc(F)cc1)N1CCN(c2ncnc3c2cnn3-c2ccccc2)CC1,.,.,34.6,.
O=C(NCc1ccccn1)C1CCN(S(=O)(=O)N2CCCC2)CC1,.,.,39,.
CC(C)(C)C1CCC2(CC1)NC(=S)N(c1ccccc1)N2 (centres undefined),/,.,/,/
C=CCn1c(SCc2nc3ccccc3nc2C)nnc1-c1ccoc1C,.,.,.,.
NC(=O)c1c(NC(=O)CN2C(=O)CCC2=O)sc2c1CCCCC2,32,.,.,.
O=C(Nc1ccccc1-c1ccccc1)c1cccc(C(F)(F)F)c1,/,.,/,.
Cc1nc(SC2CCOC2=O)c2c(C)c(C)sc2n1 (centres undefined),.,.,35.7,.
CCn1c(=O)c(-c2ccccc2)c(O)c2ccccc21,.,.,.,.
O=C(O)CCCC(=O)Nc1cccc(-c2nc3ccccc3[nH]2)c1,.,.,31,.
CN(CC(=O)Nc1nc2ccccc2s1)S(=O)(=O)c1ccc(Br)cc1,.,.,.,.
COc1ccc(N2CCN(CCCNS(=O)(=O)c3ccc4c(c3)oc(=O)n4C)CC2)cc1,.,.,32,.
CCCCN(CCCNC(=O)c1c(C)cc(=O)oc1C)c1ccccc1,.,.,32,.
CCc1cccc(C)c1NC(=O)CN1C(=O)c2ccccc2S1(=O)=O,.,.,.,.
